Laboratory results: publication PMC4785611 (British Journal of Haematology, 2016)
“Also recorded” adds a separate entry of the source.

What was measured:
[1] = test system: patients with multiple myeloma; details: of 526 patients; ref Siegel et al, 2013; cited from earlier work
[2] = test system: Japanese patients with relapsed and/or refractory multiple myeloma; assay: Phase 1 dose escalation: dose-limiting toxicity in Cycle 1; assay type: in vivo, human; details: for Dose-limiting toxicity (DLT): Cycle 1
How it was run: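 Test compound was given IV over 10 min on Days 1, 2, 8, 9, 15 and 16 of 28-day cycles. The 20/27 arm received 20 mg/m2 on Days 1–2 of Cycle 1 and 27 mg/m2 from Day 8. Three or six patients per cohort: 1/3 DLT added three patients. At 2/3 or 3/6, the prior level became the recommended dose. No G-CSF was allowed during Cycle 1 evaluation.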

[3] = test system: Japanese patients with relapsed and/or refractory multiple myeloma; assay: Phase 1/2 study ONO-7057-01: adverse events; assay type: in vivo, human
How it was run: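 Safety set was all patients given ≥1 IV dose (10 min; Days 1, 2, 8, 9, 15, 16 of 28-day cycles). Pre-medication was 4 mg oral or IV dexamethasone, with hydration in Cycle 1. Cycle 1 also had prophylactic antibiotics, plus acyclovir if herpes history. Patients with Grade ≥3 or painful Grade 2 PN or prior ILD were excluded. AEs were graded by NCI-CTCAE v4.0 through Cycle 6, with later cycles included.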

Question: For `CC(C)C[C@H](NC(=O)[C@H](CCc1ccccc1)NC(=O)CN1CCOCC1)C(=O)N[C@@H](Cc1ccccc1)C(=O)N[C@@H](CC(C)C)C(=O)[C@@]1(C)CO1` [carfilzomib], which “PN Grade ≥3, patients, integrated analysis” value [1] is on record?
Answer: The value was “seven”.

Question: What about the “Dose-limiting toxicity (DLT)” value ([2]; 15 mg/m^2 cohort, four patients (one not evaluable)) of the same molecule?
Answer: Its value is “no DLT was observed”.

Question: And the “Dose-limiting toxicity (DLT)” value ([2]; 20/27 mg/m^2 cohort, seven patients (one not evaluable))?
Answer: The value was “no DLT was observed”.

Question: What about the “Maximum tolerated dose (MTD)” value ([2]; doses 15, 20 and 20/27 mg/m^2) of the same molecule?
Answer: Its value is “did not reach the maximum tolerated dose; also recorded: did not reach the MTD”.

Question: What about the “Peripheral neuropathy under study treatment, preferred terminology (Grade)” value ([3]; Patient No. 1, 20 mg/m^2, baseline PN Grade 1, worst PN Grade before the study 3) of the same molecule?
Answer: The value was “Peripheral neuropathy (2)”.

Question: What about the “Interstitial lung disease (ILD)” value ([3]; Total, N = 50) of the same molecule?
Answer: Its value is “No ILD was observed”.

Question: What about the “AEs leading to death” value ([3]; during administration period or within 30 days after final administration) of the same molecule?
Answer: Its value is “No AEs led to death”.

Question: What about the “New PN in patients who had never experienced PN before enrolment” value ([3]; five patients without PN history) of the same molecule?
Answer: The value was “no new cases of PN occurred and did not develop PN and none”.

Question: What about the “Patients with PN at baseline in whom carfilzomib exacerbated PN” value ([3]; of 35 patients with PN at baseline) of the same molecule?
Answer: Its value is “three”.

Question: What about the “Patients believed to have infections leading to treatment interruption (pneumonia, fever)” value ([3]; of the 24 patients whose treatment was interrupted) of the same molecule?
Answer: The value was “three”.

Question: And the “Patients with treatment interrupted because of neutropenia” value ([3]; of the 24 patients whose treatment was interrupted, seven events)?
Answer: The value was “five”.
